From ChEMBL document CHEMBL3243980, “Structural analogues of L-glutamic Acid gamma-(4-hydroxyanilide) and gamma-(3,4-dihydroxyanilde) as potential agents against melanoma” (1979)

test system: B16; assay: Cytotoxicity against mouse B16 cells after 48 hrs; format: functional; settings: B16, 48 h, read-out: ID50 (the source's name)
In short: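 Moderately pigmented B16 murine melanoma cells grown as monolayers in McCoy's 5A medium plus 10% fetal calf serum, in exponential growth at assay. Drug added 24 h after plating, incubation continued another 48 h. Four dose levels tested in triplicate, generally 0.1–1.0 mM (0.01–0.1 mM for one compound); ID50 reported as mM, SD within ±10% of mean.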

First: N[C@@H](CCC(=O)Nc1ccc(O)cc1)C(=O)O
Second: N[C@@H](CC(=O)Nc1ccc(O)cc1)C(=O)O
The IC50 of the first is 3.1-fold lower: 100 µM for the first, 310 µM for the second.

First: N[C@@H](CCC(=O)Nc1cccc(O)c1)C(=O)O
Second: N[C@@H](CCC(=O)Nc1ccc(O)c(O)c1)C(=O)O
The IC50 of the first is 3.7-fold higher: 1000 µM for the first, 270 µM for the second.

COc1ccc(NC(=O)CC[C@H](N)C(=O)O)cc1 and N[C@@H](CCC(=O)O)C(=O)Nc1ccc(O)cc1 cannot be ordered by IC50: > 1000 µM for the first, > 1000 µM for the second.

First: N[C@@H](CCC(=O)Nc1ccc2c(c1)OCO2)C(=O)O
Second: N[C@@H](CCC(=O)Nc1cc(O)ccc1O)C(=O)O
The IC50 of the first is higher: > 1000 µM for the first, 51 µM for the second. The second is the more potent here.

NCCCC(=O)Nc1ccc(O)cc1 and O=C(O)CCCC(=O)Nc1ccc(O)cc1 cannot be ordered by IC50: > 1000 µM for the first, > 1000 µM for the second.

For O=C(CCCC(=O)Nc1ccc(O)cc1)Nc1ccc(O)cc1, the IC50 was > 1000 µM.
